Six compounds from ChEMBL document CHEMBL3091281, “Neuroprotective benzyl benzoate glycosides from Disporum viridescens roots in HT22 hippocampal neuronal cells” (J Nat Prod, 2013) can be followed below.

Calls of active or inactive are those of the source. The calls are words filed in the database; no cut-off is given here.

The subject of data set [1] is HT-22. Put plainly: Cytotoxicity against mouse HT22 cells. Type of data set: cell-based. In a few lines: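 MTT viability assay in BV2 and HT22 cells, compounds tested without glutamate.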
Data set [2] relates to HT-22. Put plainly: Induction of JNK phosphorylation in mouse HT22 cells at 100 uM after 0.5 to 12 hrs by Western blotting analysis. The class given is cell-based. In a few lines:
(§1)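 HT22 cells treated 30 min (kinases) or 12 h (HO-1) at stated concentrations or times; lysed in RIPA with protease and phosphatase inhibitors, 30 μg protein on 10% SDS-PAGE, PVDF transfer, overnight 4 °C primary antibodies (HO-1, ERK/p-ERK, JNK/p-JNK, p38/p-p38, β-actin), ECL detection.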
For orientation: A western blot detects proteins with antibodies after separation by electrophoresis.

In data set [3] the target is MAP kinase p38 (Mus musculus) (UniProt P47811+O08911+Q9WUI1+Q9Z1B7). Put plainly: Induction of p38 phosphorylation in mouse HT22 cells at 100 uM after 0.5 to 12 hrs by Western blotting analysis. As to conditions: HT-22. Type of data set: cell-based. In a few lines: as §1
Data set [4] deals with HT-22. Put plainly: Neuroprotective activity against L-glutamate-induced neurotoxicity in mouse HT22 cells assessed as GSH-Px activity at 10 uM incubated 1 hr prior to L-glutamate-challenge measured after 12 hrs (reference value: 0.036 +/- 0.001 mU/mg protein). Type of data set: functional.
The test system of data set [5] is HT-22. Put plainly: Neuroprotective activity in mouse HT22 cells assessed as HO-1 protein expression at 100 uM by Western blotting analysis in presence of SB203580. Type of data set: functional, cell-based. In a few lines: as §1
Data set [6] deals with HT-22. The data set can be described thus: Neuroprotective activity against L-glutamate-induced neurotoxicity in mouse HT22 cells assessed as GSH/GSSG ratio at 50 uM incubated 1 hr prior to L-glutamate-challenge measured after 12 hrs (reference value: 1.105 +/- 0.112). Type of data set: functional.
Data set [7] deals with HT-22. Put plainly: Neuroprotective activity against L-glutamate-induced neurotoxicity in mouse HT22 cells assessed as SOD activity at 100 uM incubated 1 hr prior to L-glutamate-challenge measured after 12 hrs by xanthine-xanthine oxidase reaction (reference value: 16.10 +/- 0.54 U/mg protein). The class given is functional.
Data set [8] deals with HT-22. Put plainly: Neuroprotective activity against L-glutamate-induced neurotoxicity in mouse HT22 cells assessed as cell viability at 10 to 100 uM incubated 1 hr prior to L-glutamate-challenge measured after 12 hrs by MTT assay. Type of data set: functional, cell-based. In a few lines: (§2)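 Mouse hippocampal HT22 cells seeded at 3 × 10^4 per well in DMEM, pretreated 1 h with compound in DMSO (0.1% final), then exposed to 5 mM L-glutamate; viability by MTT after further 12 h.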
Background: Formazan colour is commonly taken as a measure of viable cells.

Data set [9] relates to HT-22. The data set can be described thus: Neuroprotective activity against L-glutamate-induced neurotoxicity in mouse HT22 cells assessed as GSH/GSSG ratio at 100 uM incubated 1 hr prior to L-glutamate-challenge measured after 12 hrs (reference value: 1.105 +/- 0.112). The class given is functional.
Data set [10] deals with HT-22. The data set can be described thus: Antioxidant activity in mouse HT22 cells assessed as HO-1 protein expression at 100 uM after 6 to 18 hrs by Western blotting analysis. Type of data set: functional, cell-based. In a few lines:
as §1

Data set [11] relates to HT-22. The data set can be described thus: Antioxidant activity in mouse HT22 cells assessed as HO-1 protein expression at 100 uM by Western blotting analysis. As to conditions: TDE = time-dependent effect. The class given is functional, cell-based. In a few lines: as §1
For data set [12], the system named is HT-22. Put plainly: Antioxidant activity in mouse HT22 cells assessed as HO-1 protein expression after 0.5 to 12 hrs by Western blotting analysis. Type of data set: functional, cell-based. In a few lines: as §1
Data set [13] deals with HT-22. Put plainly: Neuroprotective activity in mouse HT22 cells assessed as HO-1 protein expression at 100 uM by Western blotting analysis in presence of PD98059. Type of data set: functional, cell-based. In a few lines:
as §1

Data set [14] concerns HT-22. Put plainly: Neuroprotective activity against L-glutamate-induced neurotoxicity in mouse HT22 cells assessed as cell viability at 100 uM incubated 1 hr prior to L-glutamate-challenge measured after 12 hrs by MTT assay in presence of SnPP. The class given is functional, cell-based. In a few lines:
as §2

The test system of data set [15] is HT-22. The data set can be described thus: Neuroprotective activity against L-glutamate-induced neurotoxicity in mouse HT22 cells assessed as GSH-Px activity at 50 uM incubated 1 hr prior to L-glutamate-challenge measured after 12 hrs (reference value: 0.036 +/- 0.001 mU/mg protein). The class given is functional.
In data set [16] the test system is HT-22. The data set can be described thus: Neuroprotective activity against L-glutamate-induced neurotoxicity in mouse HT22 cells assessed as GSH/GSSG ratio incubated 1 hr prior to L-glutamate-challenge measured after 12 hrs. The class given is functional, cell-based.
Data set [17] concerns HT-22. Put plainly: Induction of ERK phosphorylation in mouse HT22 cells at 100 uM after 0.5 to 12 hrs by Western blotting analysis. Type of data set: cell-based. In a few lines:
as §1

Data set [18] has as its system BV-2 (Mus musculus). The data set can be described thus: Cytotoxicity against mouse BV2 cells.
Data set [19] deals with HT-22. Put plainly: Neuroprotective activity against L-glutamate-induced neurotoxicity in mouse HT22 cells assessed as SOD activity at 10 uM incubated 1 hr prior to L-glutamate-challenge measured after 12 hrs by xanthine-xanthine oxidase reaction (reference value: 16.10 +/- 0.54 U/mg protein). Type of data set: functional.
In data set [20] the test system is HT-22. Put plainly: Neuroprotective activity against L-glutamate-induced neurotoxicity in mouse HT22 cells assessed as GSH-Px activity at 100 uM incubated 1 hr prior to L-glutamate-challenge measured after 12 hrs (reference value: 0.036 +/- 0.001 mU/mg protein). Type of data set: functional.
The test system of data set [21] is HT-22. The data set can be described thus: Neuroprotective activity against L-glutamate-induced neurotoxicity in mouse HT22 cells assessed as GSH/GSSG ratio at 10 uM incubated 1 hr prior to L-glutamate-challenge measured after 12 hrs (reference value: 1.105 +/- 0.112). The class given is functional.
In data set [22] the test system is HT-22. Put plainly: Neuroprotective activity against L-glutamate-induced neurotoxicity in mouse HT22 cells assessed as GR activity at 100 uM incubated 1 hr prior to L-glutamate-challenge measured after 12 hrs (reference value: 0.94 +/- 0.19 mU/mg protein). Type of data set: functional.
Data set [23] relates to BV-2 (Mus musculus). The data set can be described thus: Antiinflammatory activity in mouse BV2 cells assessed as inhibition of LPS-stimulated NO production at 10 to 100 uM by Griess assay. On the technique in general: Griess reagent forms a coloured azo dye with nitrite.
In data set [24] the test system is HT-22. The data set can be described thus: Neuroprotective activity against L-glutamate-induced neurotoxicity in mouse HT22 cells assessed as GR activity at 50 uM incubated 1 hr prior to L-glutamate-challenge measured after 12 hrs (reference value: 0.94 +/- 0.19 mU/mg protein). Type of data set: functional.
Data set [25] has as its system HT-22. The data set can be described thus: Neuroprotective activity in mouse HT22 cells assessed as HO-1 protein expression at 100 uM by Western blotting analysis in presence of SP600125. Type of data set: functional, cell-based. In a few lines:
as §1

The test system of data set [26] is HT-22. The data set can be described thus: Neuroprotective activity against L-glutamate-induced neurotoxicity in mouse HT22 cells assessed as SOD activity at 50 uM incubated 1 hr prior to L-glutamate-challenge measured after 12 hrs by xanthine-xanthine oxidase reaction (reference value: 16.10 +/- 0.54 U/mg protein). The class given is functional.
Data set [27] deals with HT-22. The data set can be described thus: Neuroprotective activity against L-glutamate-induced neurotoxicity in mouse HT22 cells assessed as GR activity at 10 uM incubated 1 hr prior to L-glutamate-challenge measured after 12 hrs (reference value: 0.94 +/- 0.19 mU/mg protein). The class given is functional.

As to `COc1c(O)ccc(O[C@@H]2O[C@@H](C)[C@H](OC(C)=O)[C@@H](O)[C@H]2O)c1C(=O)OCc1ccccc1O[C@@H]1O[C@H](CO)[C@@H](O)[C@H](O)[C@H]1O`, the Activity entry with HT-22 [1] is “Toxic”; in the data set on HT-22 [4], 0.056 mU/mg; in the data set with HT-22 [7], 30.71 U/mg; in the data set with HT-22 [11], “tde”; in the data set with HT-22 [12], “Dose-dependent effect”; with HT-22 [15] it was 0.055 mU/mg. Further, the Activity result in the data set on HT-22 [16] is “Dose-dependent effect”; in the data set with BV-2 (Mus musculus) [18], “Toxic”; in the data set with HT-22 [19], 29.78 U/mg; in the data set on HT-22 [20], 0.059 mU/mg; in the data set with HT-22 [22] it was 1.14 mU/mg; with HT-22 [24], 0.9 mU/mg. Further, the values for the Activity in the data set on HT-22 [26] and with HT-22 [27] were 29.05 U/mg and 0.72 mU/mg, respectively. The outcome (in the data set on HT-22 [2]; in [3]; with HT-22 [13]; in the data set with HT-22 [14]) was inactive. Moreover, the result in the data set on HT-22 [5], with HT-22 [8], with HT-22 [10], with HT-22 [17], with BV-2 (Mus musculus) [23] and in the data set on HT-22 [25] was Active. The Ratio in the data set on HT-22 [6] is reported as 2.3; in the data set with HT-22 [9] it was 2.824; in the data set on HT-22 [21], 1.594.
Regarding `COc1ccc(O[C@@H]2O[C@@H](C)[C@H](O)[C@@H](O)[C@H]2O)c(C(=O)OCc2ccccc2O[C@@H]2O[C@H](CO)[C@@H](O)[C@H](O)[C@H]2O)c1O`, the Activity result with HT-22 [1] and in the data set with BV-2 (Mus musculus) [18] was “Toxic” throughout. Also, the result with HT-22 [8] and in the data set on BV-2 (Mus musculus) [23] was Active.
Consider `COc1c(O)ccc(O[C@@H]2O[C@@H](C)[C@H](O)[C@@H](O)[C@H]2O)c1C(=O)OCc1ccccc1O[C@@H]1O[C@H](CO)[C@@H](O)[C@H](O)[C@H]1O`, for which the Activity entry in the data set on HT-22 [1] and in the data set on BV-2 (Mus musculus) [18] was “Toxic” throughout. The outcome in the data set with HT-22 [8] and with BV-2 (Mus musculus) [23] was Active.
As for `O=C(OCc1ccccc1O[C@@H]1O[C@H](CO)[C@@H](O)[C@H](O)[C@H]1O)c1c(O)cccc1O[C@@H]1O[C@H](CO)[C@@H](O)[C@H](O)[C@H]1O`, the Activity entry in the data set on HT-22 [1] and with BV-2 (Mus musculus) [18] was “Toxic” in each case. In addition, the result in the data set with BV-2 (Mus musculus) [23] was Active.
Turning to `COc1c(O)ccc(O[C@@H]2O[C@@H](C)[C@H](O)[C@@H](O)[C@H]2O)c1C(=O)OCc1ccccc1O[C@@H]1O[C@@H](C)[C@H](O)[C@@H](O)[C@H]1O`, the Activity entry with HT-22 [1] and with BV-2 (Mus musculus) [18] was “Toxic” in each case. For the same compound, the outcome in the data set on HT-22 [8] and in the data set on BV-2 (Mus musculus) [23] was Active.
For `C[C@@H]1O[C@@H](Oc2ccc(O)c(O)c2C(=O)OCc2ccccc2O[C@@H]2O[C@H](CO)[C@@H](O)[C@H](O)[C@H]2O)[C@H](O)[C@H](O)[C@H]1O`, the Activity result in the data set on HT-22 [1] and in the data set with BV-2 (Mus musculus) [18] was “Toxic” in each case. Moreover, the outcome in the data set with BV-2 (Mus musculus) [23] was Active.
